Source: ChEMBL document CHEMBL1152609, “Synthesis and pharmacological exploitation of clioquinol-derived copper-binding apoptosis inducers triggering reactive oxygen species generation and MAPK pathway activation” (2009)
Each block holds one molecule with its values, some of them ahead of it. Activity calls are given as the source filed them. The rule behind the calls is not given here.

How the values were obtained:
CE81T = assay: Growth inhibition of human CE81T cells at 40 uM after 48 hrs by MTT assay in presence of 10% FBS supplemented DMEM medium; assay type: functional, cell-based
In short: (§1)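 Cells seeded at 5 × 10³/well and allowed 24 h to attach, then exposed to compound (DMSO stock) or vehicle for 48 h in 10% FBS DMEM at 37 °C, 5% CO₂. MTT (2 mg/mL in PBS) added for a further 2 h; formazan dissolved in DMSO and read at 570 nm. Inhibition = (1 − At/Ac) × 100. GI₅₀ interpolated from dose-response curves; mean ± SEM of 4–6 experiments; top concentration 40 μM.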

HeLa [1] = assay: Growth inhibition of human HeLa cells after 48 hrs by MTT assay in presence of 10% FBS supplemented DMEM medium; assay type: functional; in short: as §1
BT-483 = assay: Growth inhibition of human BT-483 cells at 40 uM after 48 hrs by MTT assay in presence of 10% FBS supplemented DMEM medium; assay type: functional, cell-based; in short: as §1
HeLa [2] = assay: Growth inhibition of human HeLa cells after 48 hrs by MTT assay in presence of 1 uM CuCl2; assay type: functional; in short: as §1
HeLa [3] = assay: Growth inhibition of human HeLa cells after 48 hrs by MTT assay in presence of 50 uM CuCl2; assay type: functional; in short: as §1
SKHep = assay: Growth inhibition of human SKHep cells at 40 uM after 48 hrs by MTT assay in presence of 10% FBS supplemented DMEM medium; assay type: functional, cell-based; in short: as §1
HeLa [4] = assay: Growth inhibition of human HeLa cells after 48 hrs by MTT assay in presence of 100 uM ZnCl2; assay type: functional; in short: as §1
HeLa [5] = assay: Growth inhibition of human HeLa cells after 48 hrs by MTT assay in presence of 10 uM CuCl2; assay type: functional; in short: as §1
HeLa [6] = assay: Growth inhibition of human HeLa cells after 48 hrs by MTT assay in presence of 50 uM ZnCl2; assay type: functional; in short: as §1
[7] = target: T1, MAP kinase p38 (Homo sapiens) (UniProt O15264+Q15759+Q16539+P53778); assay: Activation of p38 phosphorylation in human HeLa cells at 3 uM after 2 hrs by Western blot; assay type: cell-based
In short: (§2)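 HeLa cells grown in DMEM with 10% FBS, 2 mM glutamine and penicillin/streptomycin at 37 °C, 5% CO₂. Treated cells were lysed and the extracts run on Western blot. Membranes were blocked overnight at 4 °C in TBST/5% non-fat milk. Probed with phospho- and total ERK1/2, p38 and JNK antibodies, then anti-mouse or anti-rabbit IgG (1:10,000, 1 h, RT), with ECL detection.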

[8] = Activation of JNK phosphorylation in human HeLa cells at 3 uM in presence of 10 uM CuCl2 by Western blot; assay type: cell-based; details: TDE = time-dependent effect; in short: as §2
HeLa [9] = assay: Induction of apoptosis in human HeLa cells assessed as accumulation at subG1 phase at 3 uM in presence of 1 mM tempol after 24 hrs using propidium iodide staining by flow cytometry; assay type: functional
In short: (§3)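 HeLa cells exposed 24 h to test agent; controls were 0.5% DMSO and untreated cells. Optional additions were CuCl₂ 10 μM, tempol 1 mM or z-VAD. Cells were fixed in 80% ethanol and held at −20 °C. They were then stained 30 min at room temperature in the dark with PI 0.08 mg/mL, 0.1% Triton X-100 and RNase A 0.2 mg/mL in PBS. Subdiploid (sub-G1) fraction was quantified by flow cytometry as % of all events.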

HeLa [10] = assay: Activation of ERK phosphorylation in human HeLa cells at 3 uM in presence of 10 uM CuCl2 after 2 hrs by Western blot; assay type: cell-based; in short: as §2
HeLa [11] = assay: Induction of apoptosis in human HeLa cells assessed as procaspase-3 activation at 3 uM after 24 hrs by Western blot; assay type: functional, cell-based
[12] = Activation of JNK phosphorylation in human HeLa cells at 3 uM after 2 hrs by Western blot; assay type: cell-based; in short: as §2
HeLa [13] = assay: Induction of apoptosis in human HeLa cells assessed as procaspase-9 activation at 10 uM after 24 hrs by Western blot; assay type: functional, cell-based
HeLa [14] = assay: Activation of ERK phosphorylation in human HeLa cells at 3 uM in presence of 10 uM CuCl2 and tempol after 2 hrs by Western blot; assay type: cell-based; in short: as §2
HeLa [15] = assay: Induction of apoptosis in human HeLa cells assessed as accumulation at subG1 phase at 3 uM after 24 hrs using propidium iodide staining by flow cytometry; assay type: functional; in short: as §3
[16] = Activation of JNK phosphorylation in human HeLa cells at 3 uM in presence of 10 uM CuCl2 after 2 hrs by Western blot; assay type: cell-based; in short: as §2
HeLa [17] = assay: Activation of ERK phosphorylation in human HeLa cells at 3 uM in presence of 10 uM CuCl2 by Western blot; assay type: cell-based; details: TDE = time-dependent effect; in short: as §2
[18] = Activation of JNK phosphorylation in human HeLa cells at 3 uM in presence of 10 uM CuCl2 and tempol after 2 hrs by Western blot; assay type: cell-based; in short: as §2
HeLa [19] = assay: Induction of apoptosis in human HeLa cells assessed as accumulation at subG1 phase after 24 hrs by flow cytometry; assay type: functional, cell-based; in short: as §3
[20] = target: T1, MAP kinase p38 (Homo sapiens); assay: Activation of p38 phosphorylation in human HeLa cells at 3 uM in presence of 10 uM CuCl2 after 2 hrs by Western blot; assay type: cell-based; in short: as §2
[21] = Growth inhibition of human SKHep cells after 48 hrs by MTT assay in presence of 10% FBS supplemented DMEM medium; assay type: functional; in short: as §1
[22] = Growth inhibition of human BT-483 cells after 48 hrs by MTT assay in presence of 10% FBS supplemented DMEM medium; assay type: functional; details: BT-483, 48 h; in short: as §1
[23] = target: T1, MAP kinase p38 (Homo sapiens); assay: Activation of p38 phosphorylation in human HeLa cells at 3 uM in presence of 10 uM CuCl2 and tempol after 2 hrs by Western blot; assay type: cell-based; in short: as §2
HeLa [24] = assay: Induction of apoptosis in human HeLa cells assessed as procaspase-9 activation at 3 uM after 24 hrs by Western blot; assay type: functional, cell-based
HeLa [25] = assay: Induction of apoptosis in human HeLa cells assessed as accumulation at subG1 phase at 3 uM in presence of 10 uM CuCl2 after 24 hrs using propidium iodide staining by flow cytometry; assay type: functional; in short: as §3
HeLa [26] = assay: Induction of apoptosis in human HeLa cells assessed as procaspase-3 activation at 10 uM after 24 hrs by Western blot; assay type: functional, cell-based
[27] = Growth inhibition of human CE81T cells after 48 hrs by MTT assay in presence of 10% FBS supplemented DMEM medium; assay type: functional; in short: as §1
HeLa [28] = assay: Induction of apoptosis in human HeLa cells assessed as PARP cleavage at 10 uM after 24 hrs by Western blot; assay type: functional, cell-based
HeLa [29] = assay: Stimulation of reactive oxygen species in human HeLa cells at 3 uM in presence of 5 uM CuCl2 after 1 hr by dihydroethidium dye based fluorescence assay; assay type: functional, cell-based
In short: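 HeLa cells grown in DMEM with 10% FBS, 2 mM glutamine, penicillin/streptomycin at 37 °C, 5% CO2. Compound given with CuCl2, with or without tempol 1 mM; 0.5% DMSO control, untreated blank. Dihydroethidium 5 µmol/L loaded 30 min, PBS wash, epifluorescence microscopy; four separate cultures, two to six coverslips each.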

[30] = target: T1, MAP kinase p38 (Homo sapiens); assay: Activation of p38 phosphorylation in human HeLa cells at 3 uM in presence of 10 uM CuCl2 by Western blot; assay type: cell-based; details: TDE = time-dependent effect; in short: as §2
HeLa [31] = assay: Activation of ERK phosphorylation in human HeLa cells at 3 uM after 2 hrs by Western blot; assay type: cell-based; in short: as §2
HeLa [32] = assay: Induction of apoptosis in human HeLa cells assessed as PARP cleavage at 3 uM after 24 hrs by Western blot; assay type: functional, cell-based

- GI50 (HeLa [1]): 25.5 µM
- GI50 (BT-483): inactive
- GI50 (HeLa [2]): 30700 nM
- GI50 (HeLa [3]): 48800 nM
- GI50 (SKHep): inactive
- GI50 (HeLa [4]): 44.5 µM
- GI50 (HeLa [5]): 22800 nM
- GI50 (HeLa [6]): 34 µM
Compound: Oc1c(CN2CCCCC2)ccc2ccccc12
- GI50 (CE81T): inactive

- Activity [7]: inactive
- GI50 (HeLa [1]): 6.8 µM
- Activity [20]: Active
- GI50 (HeLa [2]): 2500 nM
- GI50 (HeLa [3]): 270 nM
- Activity [23]: inactive
- GI50 (HeLa [4]): 7.3 µM
- Activity [30]: tde
- GI50 (HeLa [5]): 310 nM
- GI50 (HeLa [6]): 7.5 µM
Compound: O=S(=O)(c1ccccc1)N1CCN(Cc2ccc3cccnc3c2O)CC1
- Activity [8]: tde
- Activity (HeLa [9]): 5.79%
- Activity (HeLa [10]): Active
- Activity (HeLa [11]): Active
- Activity [12]: inactive
- Activity (HeLa [13]): Active
- Activity (HeLa [14]): inactive
- Activity (HeLa [15]): 7.91%
- Activity [16]: Active
- Activity (HeLa [17]): tde
- Activity [18]: inactive
- Activity (HeLa [19]): Dose-dependent effect
- GI50 [21]: 14.6 µM
- GI50 [22]: 10.7 µM
- Activity (HeLa [24]): Active
- Activity (HeLa [25]): 29.76%
- Activity (HeLa [26]): Active
- GI50 [27]: 5.6 µM
- Activity (HeLa [28]): Active
- Activity (HeLa [29]): Active
- Activity (HeLa [31]): inactive
- Activity (HeLa [32]): Active

- GI50 (HeLa [1]): 14.5 µM
- GI50 (HeLa [2]): 3000 nM
- GI50 (HeLa [3]): 350 nM
- GI50 (HeLa [4]): 12.9 µM
- GI50 (HeLa [5]): 580 nM
- GI50 (HeLa [6]): 8.5 µM
Compound: Oc1c(CN2CCCCC2)ccc2cccnc12
- GI50 [21]: 16.6 µM
- GI50 [22]: 26.9 µM
- GI50 [27]: 16.7 µM
- Activity (HeLa [29]): Active
